Test results reported in ChEMBL document CHEMBL2203175, “Discovery and optimization of sulfonyl acrylonitriles as selective, covalent inhibitors of protein phosphatase methylesterase-1” (J Med Chem, 2011).
Activity calls are given as the source filed them.

Key:
Format in all cases: cell-based
[1] = molecular target: Neutral cholesterol ester hydrolase 1 (Homo sapiens) (UniProt Q6PIU2); assay: Inhibition of AADACL1 binding to FP-biotin in [12C][14N]-lysine, arginine and [13C6][15N2]-lysine, arginine labeled HEK293T cells at 20 uM after 1 hr by isotopic activity-based protein profiling-MudPIT assay; conditions: HEK-293T
Chain of Neutral cholesterol ester hydrolase 1 (Homo sapiens) (Q6PIU2 whole entry): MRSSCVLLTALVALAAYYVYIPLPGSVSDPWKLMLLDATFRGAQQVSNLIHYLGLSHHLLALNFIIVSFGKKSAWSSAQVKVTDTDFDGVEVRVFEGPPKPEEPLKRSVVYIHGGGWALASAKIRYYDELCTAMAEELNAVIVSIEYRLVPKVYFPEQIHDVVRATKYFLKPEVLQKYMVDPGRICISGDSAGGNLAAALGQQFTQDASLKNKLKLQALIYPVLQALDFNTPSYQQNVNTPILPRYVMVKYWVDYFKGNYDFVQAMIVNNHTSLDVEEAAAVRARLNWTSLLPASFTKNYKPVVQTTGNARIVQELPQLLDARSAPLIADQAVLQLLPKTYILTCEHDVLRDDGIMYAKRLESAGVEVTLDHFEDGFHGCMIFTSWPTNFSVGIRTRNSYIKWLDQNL
Summary of the method: (§1)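 SILAC HEK 293T: light cells (12C14N-Lys/Arg) treated with compound, heavy cells (13C6 15N2-Lys/Arg) with DMSO, 1 h at 37 °C. Proteomes were mixed 1:1 (0.5 mg each) and labeled with FP-biotin (5 μM, 1 h, 25 °C), then streptavidin-enriched, digested on bead with trypsin, and run by MudPIT. Light/heavy ratios were normalized to a DMSO/DMSO control. Only SHs with ≥2 quantifiable peptides were kept; mean ± SEM across peptides.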

[2] = molecular target: Testis-expressed protein 30 (Homo sapiens) (UniProt Q5JUR7); assay: Inhibition of C13orf27 binding to FP-biotin in [12C][14N]-lysine, arginine and [13C6][15N2]-lysine, arginine labeled HEK293T cells at 20 uM after 1 hr by isotopic activity-based protein profiling-MudPIT assay; conditions: HEK-293T; summary of the method: as §1
[3] = molecular target: Cytosolic phospholipase A2 (Homo sapiens) (UniProt P47712); assay: Inhibition of PLA2G4A binding to FP-biotin in [12C][14N]-lysine, arginine and [13C6][15N2]-lysine, arginine labeled HEK293T cells at 20 uM after 1 hr by isotopic activity-based protein profiling-MudPIT assay; conditions: HEK-293T; summary of the method: as §1
Chain of Cytosolic phospholipase A2 (Homo sapiens) (P47712 whole entry): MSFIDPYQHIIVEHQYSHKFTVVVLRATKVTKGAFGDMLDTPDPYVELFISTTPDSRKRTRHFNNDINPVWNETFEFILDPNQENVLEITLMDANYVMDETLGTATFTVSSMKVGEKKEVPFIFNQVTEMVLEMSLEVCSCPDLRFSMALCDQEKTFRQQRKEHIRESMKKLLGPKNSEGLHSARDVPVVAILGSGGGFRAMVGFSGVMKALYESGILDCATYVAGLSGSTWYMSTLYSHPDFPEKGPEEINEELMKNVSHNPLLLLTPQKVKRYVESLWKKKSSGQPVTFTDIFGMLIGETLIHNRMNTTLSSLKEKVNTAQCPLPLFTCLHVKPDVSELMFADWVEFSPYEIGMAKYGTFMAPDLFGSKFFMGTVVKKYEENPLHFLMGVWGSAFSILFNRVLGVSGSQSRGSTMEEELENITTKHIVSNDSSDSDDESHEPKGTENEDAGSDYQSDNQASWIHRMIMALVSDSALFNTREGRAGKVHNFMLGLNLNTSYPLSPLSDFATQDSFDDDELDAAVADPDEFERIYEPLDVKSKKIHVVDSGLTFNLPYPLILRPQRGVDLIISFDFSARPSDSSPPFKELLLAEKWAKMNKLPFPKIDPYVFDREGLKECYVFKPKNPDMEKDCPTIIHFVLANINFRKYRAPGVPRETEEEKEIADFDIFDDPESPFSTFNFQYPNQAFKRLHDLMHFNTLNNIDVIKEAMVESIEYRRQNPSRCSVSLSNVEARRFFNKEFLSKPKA

[4] = molecular target: Lysosomal thioesterase PPT2 (Homo sapiens) (UniProt Q9UMR5); assay: Inhibition of PPT2 binding to FP-biotin in [12C][14N]-lysine, arginine and [13C6][15N2]-lysine, arginine labeled HEK293T cells at 20 uM after 1 hr by isotopic activity-based protein profiling-MudPIT assay; conditions: HEK-293T; summary of the method: as §1
Chain of Lysosomal thioesterase PPT2 (Homo sapiens) (Q9UMR5 whole entry): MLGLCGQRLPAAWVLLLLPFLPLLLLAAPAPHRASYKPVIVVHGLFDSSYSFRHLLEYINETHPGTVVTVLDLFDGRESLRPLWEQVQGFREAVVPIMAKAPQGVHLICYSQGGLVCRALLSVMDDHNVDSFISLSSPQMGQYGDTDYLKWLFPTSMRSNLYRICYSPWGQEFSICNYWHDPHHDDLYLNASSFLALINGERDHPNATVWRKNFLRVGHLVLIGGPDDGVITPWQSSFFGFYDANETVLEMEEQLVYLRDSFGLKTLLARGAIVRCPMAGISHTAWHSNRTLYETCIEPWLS

[5] = molecular target: S-formylglutathione hydrolase (Homo sapiens) (UniProt P10768); assay: Inhibition of ESD binding to FP-biotin in [12C][14N]-lysine, arginine and [13C6][15N2]-lysine, arginine labeled HEK293T cells at 20 uM after 1 hr by isotopic activity-based protein profiling-MudPIT assay; conditions: HEK-293T; summary of the method: as §1
Chain of S-formylglutathione hydrolase (Homo sapiens) (P10768 whole entry): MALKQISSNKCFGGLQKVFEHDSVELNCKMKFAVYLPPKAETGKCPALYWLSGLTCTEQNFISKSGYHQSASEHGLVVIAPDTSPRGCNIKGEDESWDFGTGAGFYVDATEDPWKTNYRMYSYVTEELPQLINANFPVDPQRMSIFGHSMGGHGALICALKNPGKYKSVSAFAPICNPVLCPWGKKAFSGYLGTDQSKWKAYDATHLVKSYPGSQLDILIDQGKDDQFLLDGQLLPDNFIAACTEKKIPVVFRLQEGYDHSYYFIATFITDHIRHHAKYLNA

[6] = molecular target: Lysophospholipase-like protein 1 (Homo sapiens) (UniProt Q5VWZ2); assay: Inhibition of LYPLAL1 binding to FP-biotin in [12C][14N]-lysine, arginine and [13C6][15N2]-lysine, arginine labeled HEK293T cells at 20 uM after 1 hr by isotopic activity-based protein profiling-MudPIT assay; conditions: HEK-293T; summary of the method: as §1
Chain of Lysophospholipase-like protein 1 (Homo sapiens) (Q5VWZ2 whole entry): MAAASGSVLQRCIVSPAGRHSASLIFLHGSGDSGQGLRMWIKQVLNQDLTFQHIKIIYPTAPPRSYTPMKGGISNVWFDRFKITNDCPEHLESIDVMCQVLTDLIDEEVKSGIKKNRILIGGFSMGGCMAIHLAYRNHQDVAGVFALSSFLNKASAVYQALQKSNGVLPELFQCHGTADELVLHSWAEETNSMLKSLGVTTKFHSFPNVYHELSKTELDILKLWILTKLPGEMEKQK

[7] = molecular target: Monoacylglycerol lipase ABHD6 (Homo sapiens) (UniProt Q9BV23); assay: Inhibition of ABHD6 binding to FP-biotin in [12C][14N]-lysine, arginine and [13C6][15N2]-lysine, arginine labeled HEK293T cells at 20 uM after 1 hr by isotopic activity-based protein profiling-MudPIT assay; conditions: HEK-293T; summary of the method: as §1
[8] = molecular target: sn-1-specific diacylglycerol lipase ABHD11 (Homo sapiens) (UniProt Q8NFV4); assay: Inhibition of ABHD11 binding to FP-biotin in [12C][14N]-lysine, arginine and [13C6][15N2]-lysine, arginine labeled HEK293T cells at 20 uM after 1 hr by isotopic activity-based protein profiling-MudPIT assay; conditions: HEK-293T; summary of the method: as §1
[9] = molecular target: Diacylglycerol lipase-beta (Homo sapiens) (UniProt Q8NCG7); assay: Inhibition of DAGLB binding to FP-biotin in [12C][14N]-lysine, arginine and [13C6][15N2]-lysine, arginine labeled HEK293T cells at 20 uM after 1 hr by isotopic activity-based protein profiling-MudPIT assay; conditions: HEK-293T; summary of the method: as §1
Chain of Diacylglycerol lipase-beta (Homo sapiens) (Q8NCG7 whole entry): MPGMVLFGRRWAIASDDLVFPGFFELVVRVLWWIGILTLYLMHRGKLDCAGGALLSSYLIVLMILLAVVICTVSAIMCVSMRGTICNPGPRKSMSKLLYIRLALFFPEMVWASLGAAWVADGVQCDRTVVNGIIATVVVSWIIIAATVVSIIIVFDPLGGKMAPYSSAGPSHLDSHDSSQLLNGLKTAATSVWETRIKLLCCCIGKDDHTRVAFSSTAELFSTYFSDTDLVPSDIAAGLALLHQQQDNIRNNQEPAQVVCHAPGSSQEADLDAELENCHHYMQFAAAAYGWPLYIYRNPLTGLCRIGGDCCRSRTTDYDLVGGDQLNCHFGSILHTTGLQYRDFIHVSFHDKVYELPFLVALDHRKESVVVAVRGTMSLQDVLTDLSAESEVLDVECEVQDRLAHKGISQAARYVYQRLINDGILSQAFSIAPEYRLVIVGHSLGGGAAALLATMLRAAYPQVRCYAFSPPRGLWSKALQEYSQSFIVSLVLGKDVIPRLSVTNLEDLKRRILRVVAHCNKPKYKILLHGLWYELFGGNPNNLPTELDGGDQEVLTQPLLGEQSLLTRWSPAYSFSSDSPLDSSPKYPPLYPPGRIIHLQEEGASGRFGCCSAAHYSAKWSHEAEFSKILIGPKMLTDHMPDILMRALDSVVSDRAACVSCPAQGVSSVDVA

[10] = molecular target: Prolyl endopeptidase-like (Homo sapiens) (UniProt Q4J6C6); assay: Inhibition of PREPL binding to FP-biotin in [12C][14N]-lysine, arginine and [13C6][15N2]-lysine, arginine labeled HEK293T cells at 20 uM after 1 hr by isotopic activity-based protein profiling-MudPIT assay; conditions: HEK-293T; summary of the method: as §1
[11] = molecular target: Dipeptidyl peptidase 9 (Homo sapiens) (UniProt Q86TI2); assay: Inhibition of DPP9 binding to FP-biotin in[12C][14N]-lysine, arginine and [13C6][15N2]-lysine, arginine labeled HEK293T cells at 20 uM after 1 hr by isotopic activity-based protein profiling-MudPIT assay; conditions: HEK-293T; summary of the method: as §1
Chain of Dipeptidyl peptidase 9 (Homo sapiens) (Q86TI2 2-863 limits assumed): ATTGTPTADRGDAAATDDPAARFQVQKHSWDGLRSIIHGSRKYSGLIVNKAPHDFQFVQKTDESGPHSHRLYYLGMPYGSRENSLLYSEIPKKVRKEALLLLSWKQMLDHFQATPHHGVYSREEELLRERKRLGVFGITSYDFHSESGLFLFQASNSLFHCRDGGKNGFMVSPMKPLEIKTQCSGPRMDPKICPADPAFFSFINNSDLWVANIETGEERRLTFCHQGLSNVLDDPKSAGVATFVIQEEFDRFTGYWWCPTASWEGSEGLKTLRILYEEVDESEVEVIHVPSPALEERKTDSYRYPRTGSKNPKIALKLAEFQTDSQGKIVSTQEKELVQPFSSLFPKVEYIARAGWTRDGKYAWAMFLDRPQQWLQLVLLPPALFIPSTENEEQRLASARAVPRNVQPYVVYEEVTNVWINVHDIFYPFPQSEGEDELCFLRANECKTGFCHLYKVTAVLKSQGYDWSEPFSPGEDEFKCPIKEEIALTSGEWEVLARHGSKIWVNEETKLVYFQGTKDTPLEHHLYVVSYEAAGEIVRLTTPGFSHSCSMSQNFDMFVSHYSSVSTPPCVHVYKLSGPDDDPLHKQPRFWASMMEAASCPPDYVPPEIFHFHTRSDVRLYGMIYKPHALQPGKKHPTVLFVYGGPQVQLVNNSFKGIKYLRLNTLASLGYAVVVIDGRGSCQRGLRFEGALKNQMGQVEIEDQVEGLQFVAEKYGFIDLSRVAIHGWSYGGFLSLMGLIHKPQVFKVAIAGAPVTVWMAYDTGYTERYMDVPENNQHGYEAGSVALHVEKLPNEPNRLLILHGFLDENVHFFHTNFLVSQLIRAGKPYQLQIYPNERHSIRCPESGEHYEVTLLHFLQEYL

[12] = molecular target: Fatty acid synthase (Homo sapiens) (UniProt P49327); assay: Inhibition of FASN binding to FP-biotin in [12C][14N]-lysine, arginine and [13C6][15N2]-lysine, arginine labeled HEK293T cells at 20 uM after 1 hr by isotopic activity-based protein profiling-MudPIT assay; conditions: HEK-293T; summary of the method: as §1
[13] = molecular target: Alpha/beta hydrolase domain-containing protein 17B (Homo sapiens) (UniProt Q5VST6); assay: Inhibition of FAM108B1 binding to FP-biotin in [12C][14N]-lysine, arginine and [13C6][15N2]-lysine, arginine labeled HEK293T cells at 20 uM after 1 hr by isotopic activity-based protein profiling-MudPIT assay; conditions: HEK-293T; summary of the method: as §1
[14] = molecular target: Patatin-like phospholipase domain-containing protein 6 (Homo sapiens) (UniProt Q8IY17); assay: Inhibition of PNPLA6 binding to FP-biotin in [12C][14N]-lysine, arginine and [13C6][15N2]-lysine, arginine labeled HEK293T cells at 20 uM after 1 hr by isotopic activity-based protein profiling-MudPIT assay; conditions: HEK-293T; summary of the method: as §1
Chain of Patatin-like phospholipase domain-containing protein 6 (Homo sapiens) (Q8IY17 whole entry, the tested form may be a part): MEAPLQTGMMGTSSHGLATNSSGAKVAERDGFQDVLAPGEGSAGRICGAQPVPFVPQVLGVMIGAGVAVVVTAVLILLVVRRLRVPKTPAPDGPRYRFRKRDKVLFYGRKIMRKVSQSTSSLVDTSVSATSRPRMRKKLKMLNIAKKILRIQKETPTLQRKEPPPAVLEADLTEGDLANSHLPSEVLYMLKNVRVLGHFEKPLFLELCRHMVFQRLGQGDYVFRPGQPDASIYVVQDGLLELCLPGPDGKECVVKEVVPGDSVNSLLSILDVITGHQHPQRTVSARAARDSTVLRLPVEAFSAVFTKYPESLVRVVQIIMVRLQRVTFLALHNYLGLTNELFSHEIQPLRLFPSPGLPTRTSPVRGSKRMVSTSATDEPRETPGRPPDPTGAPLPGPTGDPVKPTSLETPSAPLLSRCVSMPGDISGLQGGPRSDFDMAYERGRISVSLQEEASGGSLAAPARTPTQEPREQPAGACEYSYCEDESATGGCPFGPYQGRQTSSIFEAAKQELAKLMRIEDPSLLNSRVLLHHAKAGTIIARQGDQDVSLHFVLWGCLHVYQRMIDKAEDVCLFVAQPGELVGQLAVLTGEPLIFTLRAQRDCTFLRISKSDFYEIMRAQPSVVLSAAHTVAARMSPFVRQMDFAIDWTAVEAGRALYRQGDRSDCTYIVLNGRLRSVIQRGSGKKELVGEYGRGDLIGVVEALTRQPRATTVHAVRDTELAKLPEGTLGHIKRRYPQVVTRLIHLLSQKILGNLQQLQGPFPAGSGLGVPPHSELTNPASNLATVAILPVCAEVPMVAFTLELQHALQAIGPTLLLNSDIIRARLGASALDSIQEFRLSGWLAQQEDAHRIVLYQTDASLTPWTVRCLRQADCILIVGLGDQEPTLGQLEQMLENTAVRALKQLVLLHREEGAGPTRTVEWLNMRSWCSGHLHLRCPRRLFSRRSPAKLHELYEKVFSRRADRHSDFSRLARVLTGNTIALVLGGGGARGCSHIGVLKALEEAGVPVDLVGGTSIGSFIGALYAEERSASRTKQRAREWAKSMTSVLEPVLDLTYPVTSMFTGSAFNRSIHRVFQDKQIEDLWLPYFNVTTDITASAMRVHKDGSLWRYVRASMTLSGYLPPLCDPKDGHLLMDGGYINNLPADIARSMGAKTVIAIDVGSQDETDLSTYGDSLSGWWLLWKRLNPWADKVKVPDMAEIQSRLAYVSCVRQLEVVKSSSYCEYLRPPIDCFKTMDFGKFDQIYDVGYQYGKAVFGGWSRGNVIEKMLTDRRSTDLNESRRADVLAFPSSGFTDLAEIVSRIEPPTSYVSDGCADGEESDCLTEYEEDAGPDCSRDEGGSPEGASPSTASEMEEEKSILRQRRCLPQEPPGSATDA

[15] = test system: HEK-293T; assay: Effect on chloroacetamide-Rh labeled soluble proteome in HEK293T cells at 100 uM incubated for 1 hr before protein labeling measured after 1 hr relative to control; conditions: Homo sapiens
Summary of the method: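 HEK 293T cells (DMEM, 10% FBS, 37 °C, 5% CO2) given compound in medium for 1 h at 37 °C, washed, scraped, sonicated in PBS pH 7.5. Soluble fraction diluted to 1 mg/mL protein in PBS, labeled with CA-rhodamine or SE-rhodamine (5 μM, 1 h, 25 °C), run on reducing SDS-PAGE (10%), and band intensities read by in-gel fluorescence against DMSO-treated samples.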

[16] = molecular target: Acylamino-acid-releasing enzyme (Homo sapiens) (UniProt P13798); assay: Inhibition of APEH binding to FP-biotin in [12C][14N]-lysine, arginine and [13C6][15N2]-lysine, arginine labeled HEK293T cells at 20 uM after 1 hr by isotopic activity-based protein profiling-MudPIT assay; conditions: HEK-293T; summary of the method: as §1
[17] = molecular target: Lysosomal phospholipase A and acyltransferase (Homo sapiens) (UniProt Q8NCC3); assay: Inhibition of LYPLA3 binding to FP-biotin in [12C][14N]-lysine, arginine and [13C6][15N2]-lysine, arginine labeled HEK293T cells at 20 uM after 1 hr by isotopic activity-based protein profiling-MudPIT assay; conditions: HEK-293T; summary of the method: as §1
[18] = molecular target: Dipeptidyl peptidase 8 (Homo sapiens) (UniProt Q6V1X1); assay: Inhibition of DPP8 binding to FP-biotin in [12C][14N]-lysine, arginine and [13C6][15N2]-lysine, arginine labeled HEK293T cells at 20 uM after 1 hr by isotopic activity-based protein profiling-MudPIT assay; conditions: HEK-293T; summary of the method: as §1

N#C/C(=C\c1cccn1S(=O)(=O)c1cccc([N+](=O)[O-])c1)S(=O)(=O)c1ccc(F)cc1
inactive: inhibition [1] | inhibition [2] | inhibition [3] | inhibition [4] | inhibition [5] | inhibition [6] | inhibition [7] | inhibition [8] | inhibition [9] | inhibition [10] | inhibition [11] | inhibition [12] | inhibition [13] | inhibition [14] | Activity [15] | inhibition [16] | inhibition [17] | inhibition [18]
